The source made the active and inactive calls. The calls are words filed in the database; no cut-off is given here.
Legend:
Plasmodium falciparum [1] = experiment: Antimalarial activity against Plasmodium falciparum W2; assay type: functional, organism-based
Procedure, shortened: (§1)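 Cultured P. falciparum parasites were exposed to compound, and inhibition of [³H]hypoxanthine uptake was measured to give the IC50. Values come from a single experiment.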

Plasmodium falciparum [2] = experiment: Antimalarial activity against Plasmodium falciparum D6; assay type: functional, organism-based; procedure, shortened: as §1
Plasmodium falciparum [3] = experiment: Resistance index, IC50 of Plasmodium falciparum W2/IC50 Plasmodium falciparum D6; assay type: ADME, organism-based; conditions: in vitro
Procedure, shortened: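 Ratio of IC50 against P. falciparum W2 to IC50 against strain D6. Each IC50 comes from in vitro inhibition of [3H]hypoxanthine uptake by the parasites, with values from a single experiment.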

Mus musculus = experiment: Effect on survival of mice (Mus musculus) infected with Plasmodium berghei at 640 mg/kg, perorally; assay type: functional, organism-based; set-up: dose 640 mg/kg
Procedure, shortened: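 Mice were inoculated intraperitoneally on day 0 with 1.0 × 10⁶ P. berghei P-line-infected red cells. Compound was dissolved in DMSO, diluted with 0.5% hydroxyethylcellulose and 0.1% Tween, and given orally once daily on days 3–7 at 640 mg/kg/dose. Survival of five treated mice was compared with five untreated infected controls.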

[4] = Metabolic stability in mouse liver microsomes; assay type: ADME, Microsome

| SMILES | IC50 (Plasmodium falciparum [1]) | IC50 (Plasmodium falciparum [2]) | Ratio IC50 (Plasmodium falciparum [3]) | Activity (Mus musculus) | half-life [4] |
| --- | --- | --- | --- | --- | --- |
| COc1ccc(C(=O)/C=C/c2ccc3ccccc3n2)cc1 | > 17 µM | 4.7 µM |  |  |  |
| COc1cccc(OC)c1C(=O)/C=C/c1cccc2ccccc12 | 3.1 µM | 3.2 µM | 0.97 |  |  |
| COc1ccc(C(=O)/C=C/c2ccc3ccccc3n2)cc1F | 5.3 µM | 1.3 µM | 4.1 |  |  |
| O=C(/C=C/c1cnc2ccccc2c1)c1ccc(F)cc1F | 6.2 µM | 5 µM | 1.2 |  |  |
| O=C(/C=C/c1cnc2ccccc2c1)c1ccc(Cl)cc1Cl | 6.3 µM | 7.9 µM | 0.8 |  |  |
| COc1ccc(C(=O)/C=C/c2ccc3ccccc3c2)c(OC)c1 | > 16 µM | 8.7 µM |  |  |  |
| COc1ccc(C(=O)/C=C/c2cnc3ccccc3c2)cc1 | 3.3 µM | 1.8 µM | 1.8 |  |  |
| CCN(CC)CCCC(C)Nc1ccnc2cc(Cl)ccc12 (stereo not drawn) |  |  |  | Active |  |
| O=C(/C=C/c1ccnc2ccccc12)c1ccc(Cl)c(Cl)c1 | 0.8 µM | 1.7 µM | 0.47 | inactive |  |
| COc1ccc(C(=O)/C=C/c2cnc3ccccc3c2)c(OC)c1OC | 2.8 µM | 6.7 µM | 0.42 |  |  |
| COc1cccc(OC)c1C(=O)/C=C/c1ccc2ccccc2c1 | 3.3 µM | 3.4 µM | 0.97 |  |  |
| O=C(/C=C/c1cnc2ccccc2c1)c1ccc(F)c(F)c1 | 5.8 µM | 8.5 µM | 0.68 |  |  |
| COc1cccc(OC)c1C(=O)/C=C/c1ccnc2ccccc12 | 5.7 µM | 13 µM | 0.44 |  |  |
| COc1ccc(OC)c(C(=O)/C=C/c2cccc3ccccc23)c1 | 2.8 µM | 2.9 µM | 0.97 |  |  |
| COc1ccc(C(=O)/C=C/c2cnc3ccccc3c2)cc1F | 2.7 µM | 1.6 µM | 1.7 |  |  |
| COc1ccc(C(=O)/C=C/c2ccc3ccccc3c2)cc1 | > 17 µM | > 17 µM |  |  |  |
| COc1ccc(F)cc1C(=O)/C=C/c1ccc2ccccc2n1 | 0.67 µM | 3.8 µM | 0.18 |  |  |
| COc1ccc(C(=O)/C=C/c2ccnc3ccccc23)cc1OC | 0.5 µM | 0.88 µM | 0.57 | inactive | 15.6 min |
| COc1ccc(OC)c(C(=O)/C=C/c2ccc3ccccc3c2)c1 | 5 µM | 5.5 µM | 0.91 |  |  |
| COc1cccc(OC)c1C(=O)/C=C/c1cnc2ccccc2c1 | 1.1 µM | 2.2 µM | 0.53 |  |  |

| SMILES | IC50 (Plasmodium falciparum [1]) | IC50 (Plasmodium falciparum [2]) | Ratio IC50 (Plasmodium falciparum [3]) | Activity (Mus musculus) | half-life [4] |
| --- | --- | --- | --- | --- | --- |
| COc1ccc(OC)c(C(=O)/C=C/c2ccnc3ccccc23)c1 | 7.3 µM | 3 µM | 2.4 |  |  |
| O=C(/C=C/c1ccnc2ccccc12)c1ccc(Cl)cc1Cl | 18 µM | 6.2 µM | 2.9 |  |  |
| COc1ccc(C(=O)/C=C/c2ccc3ccccc3n2)c(OC)c1OC | 3.3 µM | 2.9 µM | 1.1 |  |  |
| O=C(/C=C/c1ccnc2ccccc12)c1cc(F)ccc1F | 8.6 µM | 3.7 µM | 2.3 |  |  |
| COc1cc(OC)cc(C(=O)/C=C/c2ccc3ccccc3c2)c1 | 9.5 µM | 7.4 µM | 1.3 |  |  |
| COc1ccc(C(=O)/C=C/c2ccc3ccccc3c2)c(OC)c1OC | > 14 µM | > 14 µM |  |  |  |
| COc1cc(OC)cc(C(=O)/C=C/c2cnc3ccccc3c2)c1 | 4.3 µM | 11 µM | 0.39 |  |  |
| COc1ccc(C(=O)/C=C/c2cccc3ccccc23)cc1 | 10 µM | 9.1 µM | 1.1 |  |  |
| COc1ccc(C(=O)/C=C/c2ccc3ccccc3c2)cc1OC | 7.7 µM | 9.8 µM | 0.79 |  |  |
| COc1ccc(C(=O)/C=C/c2ccnc3ccccc23)cc1F | 3.2 µM | 0.93 µM | 3.4 | inactive | 30.6 min |
| O=C(/C=C/c1ccnc2ccccc12)c1cc(Cl)ccc1Cl | 0.23 µM | 0.19 µM | 1.2 | inactive |  |
| COc1ccc(C(=O)/C=C/c2cnc3ccccc3c2)c(OC)c1 | 3.3 µM | 4.8 µM | 0.7 |  |  |
| COc1cc(C(=O)/C=C/c2ccc3ccccc3c2)cc(OC)c1OC | 6 µM | 6.6 µM | 0.91 |  |  |
| COc1ccc(Cl)cc1C(=O)/C=C/c1cnc2ccccc2c1 | 0.59 µM | 0.95 µM | 0.62 |  |  |
| COc1ccc(C(=O)/C=C/c2ccnc3ccccc23)cc1 | 10 µM | 5.4 µM | 1.9 |  |  |
| O=C(/C=C/c1cnc2ccccc2c1)c1ccc(Cl)c(Cl)c1 | 12 µM | 3.1 µM | 3.9 |  |  |
| COc1cc(C(=O)/C=C/c2cnc3ccccc3c2)cc(OC)c1OC | 14 µM | 21 µM | 0.67 |  |  |
| COc1ccc(C(=O)/C=C/c2ccnc3ccccc23)c(OC)c1OC | > 14 µM | 2.6 µM |  |  |  |
| COc1ccc(C(=O)/C=C/c2cnc3ccccc3c2)cc1OC | 2.2 µM | 3.4 µM | 0.65 |  |  |
| COc1ccc(C(=O)/C=C/c2cccc3ccccc23)c(OC)c1OC | 5.8 µM | 4.3 µM | 1.3 |  |  |

| SMILES | IC50 (Plasmodium falciparum [1]) | IC50 (Plasmodium falciparum [2]) | Ratio IC50 (Plasmodium falciparum [3]) | Activity (Mus musculus) | half-life [4] |
| --- | --- | --- | --- | --- | --- |
| COc1cc(F)ccc1C(=O)/C=C/c1cnc2ccccc2c1 | 1.5 µM | 1.1 µM | 1.4 |  |  |
| COc1ccc(C(=O)/C=C/c2cnc3ccccc3c2)c(F)c1 | 3.1 µM | 2.1 µM | 1.5 |  |  |
| COc1ccc(OC)c(C(=O)/C=C/c2cnc3ccccc3c2)c1 | 2.7 µM | 2 µM | 1.4 |  |  |
| COc1ccc(C(=O)/C=C/c2cccc3ccccc23)cc1OC | 5 µM | 5.2 µM | 0.96 |  |  |
| COc1ccc(C(=O)/C=C/c2cnc3ccccc3c2)cc1Cl | 1.6 µM | 2.3 µM | 0.7 |  |  |
| COc1ccc(C(=O)/C=C/c2ccnc3ccccc23)c(OC)c1 | 2 µM | 3 µM | 0.67 |  |  |
| COc1ccc(F)cc1C(=O)/C=C/c1cnc2ccccc2c1 | 1.1 µM | 0.46 µM | 2.4 |  |  |
| COc1ccc(F)cc1C(=O)/C=C/c1ccnc2ccccc12 | 4.1 µM | 5.1 µM | 0.8 |  |  |
| COc1ccc(C(=O)/C=C/c2ccnc3ccccc23)c(F)c1 | 4.5 µM | 2.4 µM | 1.9 |  |  |
| COc1cc(F)ccc1C(=O)/C=C/c1ccnc2ccccc12 | 6.2 µM | 6 µM | 1 |  |  |
| COc1ccc(C(=O)/C=C/c2cccc3ccccc23)c(OC)c1 | 4.6 µM | 4.9 µM | 0.94 |  |  |
| COc1ccc(C(=O)/C=C/c2ccnc3ccccc23)cc1Cl | 0.95 µM | 1.8 µM | 0.53 |  |  |
| O=C(/C=C/c1cnc2ccccc2c1)c1cc(F)ccc1F | 7.8 µM | 5.6 µM | 1.4 |  |  |
| O=C(/C=C/c1ccc2ccccc2n1)c1ccc(F)cc1F | 1.3 µM | 2.3 µM | 0.57 |  |  |
| O=C(/C=C/c1cnc2ccccc2c1)c1cc(Cl)ccc1Cl | 1.7 µM | 0.62 µM | 2.7 | inactive | 24.6 min |
| COc1cc(C(=O)/C=C/c2cccc3ccccc23)cc(OC)c1OC | 4.8 µM | 5.2 µM | 0.92 |  |  |
| O=C(/C=C/c1ccnc2ccccc12)c1ccc(F)c(F)c1 | 5.7 µM | 9.4 µM | 0.61 |  |  |
| COc1ccc(C(=O)/C=C/c2ccc3ccccc3n2)c(OC)c1 | 1.2 µM | 2 µM | 0.6 |  |  |
| COc1cc(OC)cc(C(=O)/C=C/c2cccc3ccccc23)c1 | 4.3 µM | 4.5 µM | 0.96 |  |  |
